According to paper PMC9339567 (Journal of Food and Drug Analysis, 2016):
“Also recorded” adds a separate entry of the source. One block for each substance: values may come before it. Where no end group is shown, it is not given here.

How the values were obtained:
[1] = DPPH radical scavenging assay; conditions: 15 μg/mL; absorbance 517 nm, 30 minutes in dark, room temperature; triplicate
How it was run: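 Test compound at 0.007–1 mg/mL, or GSH positive control over the same range, was mixed with an equal volume of 99.5% ethanol containing 0.02% DPPH. The mixture was held 30 minutes in the dark at room temperature and A517 read, with distilled water replacing sample as control. Scavenging % = (Acontrol − Asample)/Acontrol × 100; triplicate.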

[2] = ABTS radical scavenging activity assay; conditions: 6 minutes incubation, absorbance 734 nm; triplicate
[3] = ref 32 (Sampath Kumar et al); cited from earlier work
[4] = cited from earlier work
[5] = ref 28 (Tanzadehpanah et al); cited from earlier work
HFLF-PI 5 cells = experiment: Cytotoxicity assay; assay type: cell-based, human; conditions: 0–1 mg/mL, MTT 570 nm
How it was run: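 HFLF-PI 5 human lung cells were grown in RPMI with penicillin/streptomycin and 10% FBS at 37°C, 5% CO2. Cells were seeded at 1 × 10^5 cells/mL and, at 75% confluence, exposed to test compound at 0–1 mg/mL for 24, 48 or 72 hours, with PBS as control. After PBS washes, MTT (5 mg/mL stock) was added overnight at 37°C and formazan dissolved in DMSO. A570 was read and cytotoxicity % calculated relative to control.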

IC50 ABTS radical scavenging [2]: < 15 µg/mL
Substance: glutathione [GSH]
DPPH-radical scavenging [1]: 67%

Substance: ACFL
Inhibition of the oxidation process relative to α-tocopherol [3]: greater levels of inhibition of the oxidation process

Substance: HGPLGPL
Activity against ROS and linoleic acid peroxidation [4]: strong activity

Substance: LTEQESGVPVMK
IC50 DPPH radical scavenging [5]: 28.6 ± 1.08 µg/mL

Substance: WESLSRLLG [WG-9]
Effect on cell viability (HFLF-PI 5 cells; 24 hours, triplicate): no significantly effect on cell viability; also recorded: no significant cytotoxic effect
Effect on cell viability (HFLF-PI 5 cells; 48 hours, p < 0.05): significantly reduced
Effect on cell viability (HFLF-PI 5 cells; 72 hours, p < 0.05): significantly reduced
